Data set [1] in a line: ratio of DNA to compound bound entirely by covalent bonding to DNA base. In kind it is functional. Put shortly: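 [3H]Drug and purified calf thymus DNA dialyzed at 37 °C in Tris HCl buffer; complex twice ethanol-precipitated to remove unbound drug. Molar DNA/drug ratio calculated from drug bound only covalently to DNA bases.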
Data set [2] is described as follows: Molar ratio of DNA to total amount of compound that is bound both intercalatively and covalently to calf thymus DNA helix. Format: functional. Put shortly:
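[3H]Drug and purified calf thymus DNA dialyzed at 37 °C in Tris HCl pH 7.4 (20 mM per footnote; 25 mM in methods). Equilibrated complex precipitated twice with ethanol to remove unbound drug. Molar DNA/drug ratio based on total bound drug, intercalative plus covalent.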

The test system of data set [3] is P388/ADR. The data set is described as follows: Antitumor activity measured as %ILS against P388/ADR, in ip implanted CDF1 mice, treated ip, qd 1-9. Format: functional, Mus musculus. Put shortly:
(§1)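 P388/ADR leukemia, a P388/S subline made resistant to intercalators, implanted ip in CDF1 mice. Drug given ip daily on days 1-9 at optimal dose. Read-out is median survival time of tumor-bearing mice and %ILS of treated dying animals versus controls. Survivors beyond 60 days are counted; 10 mice per group.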

Data set [4] has as its system Mus musculus. The data set is described as follows: Antitumor activity measured as median survival time, for iv administration and sc inoculation of B16 melanoma.
Data set [5] has as its system P388/ADR. The data set is described as follows: In vitro 50% Growth inhibition of actinomycin resistant P388/ADR cells. In kind it is functional, Mus musculus. Conditions: read-out: ID50 (the source's name). In short, it runs like this:
(§2)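 Actively growing tumor cells in vitro (actinomycin-resistant P388/ADR leukemia; sensitive B16 melanoma); ID50 is concentration (nM) needed for 50% growth inhibition.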

Data set [6] deals with Mus musculus. The data set is described as follows: Antitumor activity measured as median survival time, for ip administration and ip inoculation of B16 melanoma. Format: functional. In short, it runs like this:
(§3)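 B16 brei (tumor weight/Hank's balanced salt solution 1:5, 0.2 mL) implanted sc or ip into groups of nine BDF1 mice on day 0. Drug given iv on day 1 (sc tumor) or ip on days 1, 5 and 9 (ip tumor), in 0.1 mL 5% v/v Me2SO-saline. Read-out is median survival time and %ILS versus untreated controls, excluding sixty-day survivors.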

Data set [7] has as its system Mus musculus. The data set is described as follows: Antitumor activity measured as % increase in life span, for iv administration of compound and sc inoculation of B16 melanoma.
Data set [8] has as its system Mus musculus. The data set is described as follows: Antitumor activity measured as % increase in life span, for ip administration of compound and ip inoculation of B16 melanoma. Format: functional. In short, it runs like this: as §3
For data set [9], the system named is L1210. The data set is described as follows: 50% Inhibition of growth of L1210 cells in culture. In kind it is functional, Mus musculus. The settings on record: read-out: ID50 (the source's name). In short, it runs like this: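 L1210 leukemia cells growing actively in culture; ID50 is drug concentration (nM) giving 50% inhibition of growth relative to untreated L1210 cells.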

Data set [10] concerns P388/ADR. The data set is described as follows: Antitumor activity against P388/ADR, in ip implanted CDF1 mice, treated ip, qd 1-9 measured as optimal dose. Format: functional, Mus musculus. Put shortly: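 P388/ADR leukemia implanted ip in CDF1 mice; drugs given ip once daily on days 1-9. Optimal dose recorded alongside median survival time and % increase in median life span of treated dying mice versus controls; survivors counted as >60-day survivors per group of 10.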

Data set [11] has as its system B16. The data set is described as follows: In vitro 50% Growth inhibition of sensitive B16 cells. Format: functional, Mus musculus. Conditions: read-out: ID50 (the source's name). In short, it runs like this:
as §2

The species named for data set [12] is Mus musculus. The data set is described as follows: percent increase in median life time (%ILS) measured in mice bearing leukemia L!210. Format: functional. Put shortly: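 CDF1 mice inoculated ip with 10^5 L1210 cells on day 0. Drug given ip on days 1, 5 and 9 at the optimal dose in mg/kg per injection. %ILS is the increase in median life span of treated dying animals versus untreated tumor-bearing mice. Over-60-day survivors are counted; 9 mice per group.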

Data set [13] relates to P388/ADR. The data set is described as follows: Antitumor activity measured as Median survival time in days against P388/ADR, in ip implanted CDF1 mice, treated ip, qd 1-9. In kind it is functional, Mus musculus. In short, it runs like this: as §1
Data set [14] is filed under the species Mus musculus. The data set is described as follows: Antitumor activity measured as optimal dose, against C26 colon carcinoma. In kind it is functional. In short, it runs like this: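 Primary colon C26 carcinoma cells (trypan blue excluding, 2.5 × 10^5 cells/mouse) implanted in CDF1 mice on day 0. Drug given ip on days 1, 5 and 9 in 0.1 mL 5% v/v Me2SO-saline. Optimal dose in […]; %ILS and 60-day survivors scored.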

The species named for data set [15] is Bos taurus. The data set is described as follows: Thermal denaturation of calf thymus DNA measured as ΔTm. The settings on record: cattle, in vitro.
The species entered for data set [16] is Mus musculus. The data set is described as follows: Antitumor activity measured as optimal dose, for B16 melanoma.
For data set [17], the system named is L1210. The data set is described as follows: Optimal dose per injection, administered ip on days 1, 5, and 9, ip inoculation with 10E5 L1210 cells per CDF1 mouse on day 0. Format: functional. Put shortly: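 CDF1 mice inoculated ip with 10^5 L1210 cells on day 0; drugs given ip on days 1, 5 and 9. Optimal dose in mg/kg per injection. %ILS is increase in median life span of treated dying mice over untreated tumor-bearing mice; survivors counted beyond 60 days, 9 per group.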

The species entered for data set [18] is Mus musculus. The data set is described as follows: Antitumor activity measured as % increase in life span, against C26 colon carcinoma. In kind it is functional. Put shortly: (§4)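 C26 primary colon carcinoma cells (trypan blue excluding, 2.5 × 10^5 cells/mouse) implanted in CDF1 mice on day 0. Drug given ip on days 1, 5 and 9 in 0.1 mL 5% v/v Me2SO-saline at optimal dose. Read-out is median survival time; %ILS is drug-treated over control, excluding survivors. Sixty-day survivors are counted.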

The species entered for data set [19] is Mus musculus. The data set is described as follows: Antitumor activity measured as median survival time, against C26 colon carcinoma. Format: functional. In short, it runs like this: as §4
Data set [20] relates to L1210. The data set is described as follows: Inhibition of synthesis of [5-3H]-uridine into RNA in L1210 cells. Format: functional, cell-based, Mus musculus. The settings on record: Mus musculus, L1210. Put shortly: (§5)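 Actively growing L1210 cells in vitro. Incorporation of [5-3H]uridine into RNA, or [methyl-14C]thymidine into DNA, compared with untreated cells. IC50 is micromolar drug concentration giving 50% reduction in incorporation rate.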

Data set [21] has as its system Mus musculus. The data set is described as follows: Antitumor activity measured as % increase in life span, for iv administration of compound and sc inoculation of B16 melanoma. The source holds these as a separate data set.
In data set [22] the test system is L1210. The data set is described as follows: Inhibition of synthesis of [methyl-14C] thymidine into DNA, in L1210 cells. Format: functional, cell-based, Mus musculus. Conditions: Mus musculus, L1210. Put shortly:
as §5

Data set [23] deals with Mus musculus. The data set is described as follows: Antitumor activity measured as median survival time, for iv administration and sc inoculation of B16 melanoma. The source holds these as a separate data set.

The structures appear in SMILES notation. Numbered stars: 1 amine (or outer) side, 2 acyl side, 3 side chain; on linkers, the order of the positions; unused ones are H or OH. Bridge positions count the residues as written; N and C are the ends. Square brackets hold non-standard residues; d marks the D form. Peptide text beside a SMILES is read from it. I, II: the chains in the order shown. Actinocin(1to9) = Cc1c2oc3c(C)ccc(C(=O)[*:2])c3nc-2c(C(=O)[*:1])c(N)c1=O; NMeV = CN[C@H](C(=O)O)C(C)C; Sar = CNCC(=O)O

On to `Cc1c2oc3c(C)c(OCC4CO4)cc(C(=O)N[C@@H]4C(=O)N[C@@H](C(C)C)C(=O)N5CCC[C@H]5C(=O)N(C)CC(=O)N(C)[C@@H](C(C)C)C(=O)O[C@H]4C)c3nc-2c(C(=O)N[C@@H]2C(=O)N[C@@H](C(C)C)C(=O)N3CCC[C@H]3C(=O)N(C)CC(=O)N(C)[C@@H](C(C)C)C(=O)O[C@H]2C)c(N)c1=O` (stereo in doubt), for which the Ratio in data set [1] was 520; in data set [2] it was 32.

In general, ILS refers to the gain in survival time of treated over control animals, in per cent. Low readings indicate little gain in survival, high ones much gain in survival. As for `Cc1c2oc3c(C)c(OCC4CO4)cc(C(=O)N[C@@H]4C(=O)N[C@H](C(C)C)C(=O)N5CCC[C@H]5C(=O)N(C)CC(=O)N(C)[C@@H](C(C)C)C(=O)O[C@@H]4C)c3nc-2c(C(=O)N[C@@H]2C(=O)N[C@H](C(C)C)C(=O)N3CCC[C@H]3C(=O)N(C)CC(=O)N(C)[C@@H](C(C)C)C(=O)O[C@@H]2C)c(N)c1=O` (stereo in doubt), the ILS turned out to be 377% in data set [3], 60% in data set [7], 74% in data set [8] and 143% in [12]. In addition, the MST in [4] was 53 days; in [6], 33 days; in data set [13] it was 43 days. The IC50 in data set [5] came to 135 nM; in data set [9] it was 56.8 nM; in data set [11], 3.5 nM. In addition, the Dose in [10] was 0.8 mg/kg; in data set [14], 0.9 mg/kg.

As to `Cc1c2oc3c(C)ccc(C(=O)N[C@@H]4C(=O)N[C@H](C(C)C)C(=O)N5CCC[C@H]5C(=O)N(C)CC(=O)N(C)[C@@H](C(C)C)C(=O)O[C@@H]4C)c3nc-2c(C(=O)N[C@@H]2C(=O)N[C@H](C(C)C)C(=O)N3CCC[C@H]3C(=O)N(C)CC(=O)N(C)[C@@H](C(C)C)C(=O)O[C@@H]2C)c(N)c1=O` [DACTINOMYCIN] (I: T[dV]P[Sar][NMeV] / II: T[dV]P[Sar][NMeV]; ester I:1-I:C, II:1-II:C; linker I:N-II:N via Actinocin(1to9)), the Ratio in data set [2] turned out to be 26. Moreover, the ILS in data set [3] worked out at 33%; in [18] it was 52%; in data set [8], 52%; in data set [12] it was 55%; in data set [21], 36%. Moreover, in [15], the ΔTm was determined as 7.1. Besides, the Dose is 0.9 mg/kg in data set [16], 0.025 mg/kg in data set [17], 0.075 mg/kg in data set [10] and 0.3 mg/kg in [14]. In addition, the MST in data set [4] stood at 45 days; in [6], 29 days; in data set [19], 33.5 days; in data set [13], 12 days. Moreover, the IC50 in data set [5] (Mus musculus, P388/ADR) was 2500 nM; in data set [9] (Mus musculus, L1210), 60.1 nM; in data set [11] (Mus musculus, B16) it was 3 nM; in data set [20] it was 19 nM; in data set [22], 380 nM.

As for `Cc1c2oc3c(C)c(OC[C@H]4CO4)cc(C(=O)N[C@@H]4C(=O)N[C@@H](C(C)C)C(=O)N5CCC[C@H]5C(=O)N(C)CC(=O)N(C)[C@@H](C(C)C)C(=O)O[C@H]4C)c3nc-2c(C(=O)N[C@@H]2C(=O)N[C@@H](C(C)C)C(=O)N3CCC[C@H]3C(=O)N(C)CC(=O)N(C)[C@@H](C(C)C)C(=O)O[C@H]2C)c(N)c1=O`, the figures for the Ratio in data set [1] and in data set [2] were 500 and 30, respectively.

Turning to `Cc1c2oc3c(C)c(OC[C@H]4CO4)cc(C(=O)N[C@@H]4C(=O)N[C@H](C(C)C)C(=O)N5CCC[C@H]5C(=O)N(C)CC(=O)N(C)[C@@H](C(C)C)C(=O)O[C@@H]4C)c3nc-2c(C(=O)N[C@@H]2C(=O)N[C@H](C(C)C)C(=O)N3CCC[C@H]3C(=O)N(C)CC(=O)N(C)[C@@H](C(C)C)C(=O)O[C@@H]2C)c(N)c1=O`, the ILS in data set [3] was found to be 400%; in [8] it was 105%; in data set [12] it was 199%; in [21], 70%. For the same compound, the Dose came to 1 mg/kg in data set [16], 0.05 mg/kg in data set [17], 0.3 mg/kg in data set [10] and 0.6 mg/kg in data set [14]. In addition, the IC50 worked out at 40 nM in data set [5] (Mus musculus, P388/ADR); 23.1 nM in data set [9] (Mus musculus, L1210); 2 nM in [11] (Mus musculus, B16). Besides, the MST in data set [6] stood at 39 days; in [19], 41.5 days; in [23], 56 days; in data set [13] it was 45 days. This compound showed a %ILS in data set [18] of 89%.

Values taken from ChEMBL document CHEMBL1124173, “Enantiomers of 7-(2,3-epoxypropoxy)actinomycin D as dual-action DNA-acting antitumor agents” (J Med Chem, 1988).
